The target in assay [1] is T1, human 53BP1 tandem Tudor domain (Homo sapiens, UniProt Q12888). The experiment in a line: Binding of peptides to the 53BP1 tandem Tudor domain by tryptophan fluorescence. As to conditions: for decrease in binding affinity relative to p53K382me2: ratio of Kd values, 25°C (Fig. 2a, b; Fig. 3e). The essentials: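 Synthetic Fmoc-made peptides were HPLC-purified. Intrinsic tryptophan fluorescence was measured at 25°C on 0.5 μM protein with increasing peptide, exciting at 295 nm and recording emission at 305–405 nm over three scans. Kd came from a nonlinear quadratic binding fit, averaged over three experiments ± SD.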

Assay [2] concerns the target T1, human 53BP1 tandem Tudor domain. The experiment in a line: other fluorescence titration.

The record followed here is article PMC2865857 (Journal of molecular biology, 2010).

Where no end group is shown, it is not given here. [ ]: non-standard residue; d: D form. Lys(Me2) = CN(C)CCCC[C@H](N)C(=O)O

For `CSCC[C@H](NC(=O)[C@H](CC(C)C)NC(=O)[C@H](CCCCN(C)C)NC(=O)[C@H](CCCCN)NC(=O)[C@H](Cc1c[nH]cn1)NC(=O)[C@H](CCCNC(=N)N)NC(=O)[C@H](CO)NC(=O)[C@@H](N)[C@@H](C)O)C(=O)N[C@@H](Cc1ccccc1)C(=O)N[C@@H](CCCCN)C(=O)O` [p53K382me2], the Kd in assay [1] was determined as 0.9 µM. In other words, the sub-micromolar range. Take “H4K20me2 peptide (15–23) (from UniProt P62805 16-24)”: the Kd in assay [2] was determined as 1.3 µM.

For “p53H380AK382me2: p53K382me2 peptide (377–386) with His380 substituted with Ala (TSRAK[Lys(Me2)]LMFK)”, the “decrease in binding affinity relative to p53K382me2” value in assay [1] (tryptophan fluorescence) is reported as 16 fold. Consider “p53K370me2: p53 peptide (366–375) dimethylated at Lys370 (SSHL[Lys(Me2)]SKKGQ)”, for which the “decrease in binding affinity relative to p53K382me2” value in assay [1] (tryptophan fluorescence) worked out at 22 fold. For the compound “p53K372me2: p53 peptide (367–377) dimethylated at Lys372 (SHLKS[Lys(Me2)]KGQST)”, the “decrease in binding affinity relative to p53K382me2” value in assay [1] (tryptophan fluorescence) is 22 fold. In the case of “p53K381AK382me2: p53K382me2 peptide (377–386) with Lys381 substituted with Ala (TSRHA[Lys(Me2)]LMFK)”, the “decrease in binding affinity relative to p53K382me2” value in assay [1] (tryptophan fluorescence) is 11 fold. In the case of “p53K382me2L383A: p53K382me2 peptide (377–386) with Leu383 replaced (TSRHK[Lys(Me2)]AMFK)”, the “effect of residue replacement on the Kd relative to p53K382me2 (in words)” value in assay [1] (tryptophan fluorescence, 25°C (Fig. 2a)) is “virtually no effect”.

For the compound “unmodified p53 peptide: unmodified p53 peptide, residues 377–386 (TSRHKKLMFK; UniProt P04637 377-386, looked up, fragment)”, in assay [1] (Fig. 2a, measured by tryptophan fluorescence or Isothermal Titration Calorimetry), the “association of 53BP1 tandem Tudor domain with peptide (in words)” value was “does not associate”.

One may read the Kd as a measure of binding affinity in units of concentration.
